Values joined by “and” are separate entries in the source; they are usually repeats but may differ in a detail not shown here. Identical values can stand only once.
Key:
[1] = organism: Mus musculus; assay: Effect on the sleeping time of mice before halothane load (control group); type: functional
Summary of the method: (§1)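 Groups of 10 mice received compound orally 1 h before testing, at 100 mg/kg unless another dose is noted. Vehicle was 0.5% gum arabic in 0.9% saline, and controls received vehicle alone. Mice were exposed to 4% halothane in air at 2 L/min. Sleeping time ran from loss to recovery of righting reflex (mean ± SE s), expressed as % of control. Two-tailed t-test was used.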

[2] = tested on: Mus musculus; assay: Effect on the sleeping time of mice anesthetized with halothane (treated group); type: functional; summary of the method: as §1
[3] = target: T1, Sigma non-opioid intracellular receptor 1 (Rattus norvegicus, UniProt Q9R0C9); assay: Binding affinity for sigma receptor was evaluated by the inhibitory effect on [3H]DTG to rat whole brain membranes; type: cell membranes
Summary of the method: (§2)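 Bound ligand collected by filtration onto PEI-soaked filters and counted by scintillation; nonspecific binding defined with haloperidol. IC50 by nonlinear least-squares fit; mean ± SE of three experiments, or a single experiment where no SE is given.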

[4] = tested on: Mus musculus; assay: Effect on the sleeping time of mice anesthetized with halothane (treated group) (30 mg/kg); type: functional; summary of the method: as §1
[5] = tested on: Mus musculus; assay: Effect on Immobility Time in the Forced-Swimming Test in Mice at the dose of 10 mg/kg po; type: functional
Summary of the method: (§3)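 Mice, 8 per group. Dosing was oral, either as a single dose 1 h before testing on day 2 or repeated once daily for 4 days. Each mouse swam 6 min in a cylinder with 6 cm of water at 22-23 °C, and immobility was scored over the last 4 min. Results are mean ± SE seconds and % of control, analysed by one-way ANOVA with Dunnett's test.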

[6] = tested on: Mus musculus; assay: Effect on Immobility Time in the Forced-Swimming Test in Mice at the dose of 0 mg/kg po; type: functional; summary of the method: as §3
[7] = organism: Mus musculus; assay: Effect on recovery time for coma induced in mice by cerebral concussion (treated group); type: functional
Summary of the method: (§4)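 Groups of 10 mice received compound orally 1 h before head concussion, at 100 mg/kg unless another dose is noted. Vehicle was 0.5% gum arabic in saline, and controls received vehicle alone. The read-out was time to reappearance of the righting reflex (mean ± SE s), expressed as % of control. Two-tailed t-test was used.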

[8] = organism: Mus musculus; assay: Effect on recovery time for coma induced in mice by cerebral concussion (control group); type: functional; summary of the method: as §4
[9] = tested on: Mus musculus; assay: Effect on Immobility Time in the Forced-Swimming Test in Mice at the dose of 1 mg/kg po; type: functional; summary of the method: as §3
[10] = tested on: Mus musculus; assay: Effect on the time required for recovery from coma induced in mice by cerebral concussion at the dose of 10 mg/kg po; type: functional
Summary of the method: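 In the concussion-coma test in mice (n = 10), compound was given orally 1 h before concussion, and antagonists were pre-dosed 15 min to 1 h before the test compound. The read-out was time to recovery of the righting reflex as % of control. Statistics were two-tailed t-test versus control and one-way ANOVA with Dunnett's test versus the treated group.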

[11] = target: T1, Sigma non-opioid intracellular receptor 1; assay: Binding affinity for sigma receptor was evaluated by the inhibitory effect on [3H]DTG to rat whole brain membranes.; type: functional, cell membranes; summary of the method: as §2
[12] = tested on: Mus musculus; assay: Effect on the sleeping time of mice anesthetized with halothane (treated group) (p <0.01); type: functional; summary of the method: as §1
[13] = tested on: Mus musculus; assay: Effect on Immobility Time in the Forced-Swimming Test in Mice at the dose of 30 mg/kg po for repeated administration; type: functional; summary of the method: as §3
[14] = tested on: Mus musculus; assay: Effect on Immobility Time in the Forced-Swimming Test in Mice at the dose of 30 mg/kg po for single administration; type: functional; summary of the method: as §3
[15] = tested on: Mus musculus; assay: Effect on Immobility Time in the Forced-Swimming Test in Mice at the dose of 0 mg/kg po for repeated administration; type: functional; summary of the method: as §3
[16] = tested on: Mus musculus; assay: Effect on Immobility Time in the Forced-Swimming Test in Mice at the dose of 10 mg/kg po for repeated administration; type: functional; summary of the method: as §3
[17] = tested on: Mus musculus; assay: Effect on Immobility Time in the Forced-Swimming Test in Mice at the dose of 10 mg/kg po for single administration; type: functional; summary of the method: as §3
[18] = tested on: Mus musculus; assay: Effect on Immobility Time in the Forced-Swimming Test in Mice at the dose of 0 mg/kg po for single administration; type: functional; summary of the method: as §3

T1 sequence (Q9R0C9 whole entry): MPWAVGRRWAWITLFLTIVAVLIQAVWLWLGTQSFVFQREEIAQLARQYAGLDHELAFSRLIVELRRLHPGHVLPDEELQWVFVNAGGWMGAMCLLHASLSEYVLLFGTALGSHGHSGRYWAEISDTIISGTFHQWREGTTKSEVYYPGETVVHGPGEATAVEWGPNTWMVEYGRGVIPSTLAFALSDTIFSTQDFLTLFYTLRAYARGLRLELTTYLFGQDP

Row | Structure (SMILES) | Sleeping time [1] [s] | Sleeping time [2] [s] | IC50 [3] [nM] | RRT [7] [s] | RRT [8] [s] | further results
1 | Br.O=C1CCc2c(Cl)cccc2N1CCCN1CCN(c2cccc(O)c2)CC1 | 564 | 529 | 240 | – | – | –
2 | COc1cccc2c1CCC(=O)N2CCCN1CCN(c2cccc(Cl)c2)CC1.CS(=O)(=O)O.O | 613 | – | – | <49 | 165 | Sleeping time [4]: <414 s; Time [5]: <138 s; Time [6]: 199 s; Time [9]: <140 s
3 | COc1cccc2c1CCC(=O)N2CCCN1CCN(c2cccc(Cl)c2)CC1.Cl | 566 | <294 | – | <36 | 180 | Time [5]: <61 s; Time [6]: 115 s; Time [9]: <56 s
4 | Cc1ccccc1NC(=N)Nc1ccccc1C | – | – | – | <101 | 153 | RRT [10]: <81 s and <210 s
5 | COc1cccc2c1ccc(=O)n2CCCN1CCN(c2cccc(Br)c2)CC1 | – | – | – | <70 | 122 | –
6 | COc1cccc2c1CCC(=O)N2CCCN1CCN(c2ccc(Cl)cc2)CC1 | 465 | 496 | – | – | – | IC50 [11]: 460 nM
7 | COc1cccc2c1CCC(=O)N2CCCN1CCN(c2cccc(C)c2)CC1 | 353 | 426 | – | – | – | –
8 | COc1cccc2c1CCC(=O)N2CCCN1CCN(c2cccc(C(F)(F)F)c2)CC1 | 379 | <250 | 490 | <48 | 134 | –
9 | CC(=O)Nc1cccc(N2CCN(CCCN3C(=O)CCc4c(Cl)cccc43)CC2)c1 | 565 | – | 670 | – | – | Sleeping time [12]: <778 s
10 | COc1cccc2c1CCC(=O)N2CCCN1CCN(c2cccc(N)c2)CC1 | 553 | <1380 | – | – | – | –
11 | CC(C)Oc1cccc2c1CCC(=O)N2CCCN1CCN(c2cccc(Cl)c2)CC1 | 353 | 304 | – | – | – | –
12 | COc1cccc2c1CCC(=O)N2CCCN1CCN(c2cccc(F)c2)CC1 | 465 | 600 | – | – | – | –
13 | COc1cccc2c1ccc(=O)n2CCCN1CCN(c2cccc(C(F)(F)F)c2)CC1 | – | – | 820 | <65 | 128 | –
14 | O=c1ccc2ccc(O)cc2n1CCCN1CCN(c2ccc(F)cc2)CC1 | 561 | 582 | 1320 | – | – | –
15 | O=c1ccc2ccccc2n1CCCN1CCN(c2cccc(Cl)c2)CC1 | 616 | 704 | 620 | 111 | 138 | –
16 | COc1cccc(N2CCN(CCCN3C(=O)CCc4c(Cl)cccc43)CC2)c1 | 548 | <277 | 130 | <36 | 132 | –
17 | O=C1CCc2c(Cl)cccc2N1CCCN1CCN(c2cccc(Cl)c2)CC1 | 548 | 677 | – | – | – | –
18 | COc1ccc2c(c1)CCC(=O)N2CCCN1CCN(c2cccc(Cl)c2)CC1 | 566 | <770 | – | – | – | –
19 | COc1cccc(N2CCN(CCCN3C(=O)CCc4c(OC)cccc43)CC2)c1 | 478 | 579 | – | – | – | –
20 | O=C(Oc1ccc2c(c1)CCC(=O)N2CCCN1CCN(c2ccccc2)CC1)c1ccccc1 | 561 | <1097 | – | – | – | IC50 [11]: > 10000 nM
21 | Cc1cccc(N2CCN(CCCOc3ccc4ccc(O)nc4c3)CC2)c1C | 311 | <956 | – | – | – | –
22 | COc1ccc2c(c1)N(CCCN1CCN(c3cccc(Cl)c3)CC1)C(=O)CC2 | 566 | <1280 | – | – | – | –
23 | COc1cccc2c1CCC(=O)N2CCCN1CCN(c2cccc([N+](=O)[O-])c2)CC1 | 553 | <339 | 870 | <74 | 141 | –

Row | Structure (SMILES) | Sleeping time [1] [s] | Sleeping time [2] [s] | IC50 [3] [nM] | RRT [7] [s] | RRT [8] [s] | further results
24 | Nc1cccc2c1CCC(=O)N2CCCN1CCN(c2cccc(Cl)c2)CC1 | – | – | – | 129 | 128 | –
25 | CCOc1cccc2c1CCC(=O)N2CCCN1CCN(c2cccc(Cl)c2)CC1 | 353 | <238 | 870 | <31 | 113 | –
26 | COc1cccc2c1ccc(=O)n2CCCN1CCN(c2cccc(Cl)c2)CC1 | – | – | 980 | 131 | 122 | –
27 | COc1cccc2c1N(CCCN1CCN(c3cccc(Cl)c3)CC1)C(=O)CC2 | – | – | 600 | 109 | 128 | –
28 | COc1cccc2c1CCC(=O)N2CCCN1CCN(c2cccc(Br)c2)CC1 | 498 | <267 | 420 | <61 | 136 | –
29 | COc1cccc2c1CCC(=O)N2CCCN1CCN(c2cccc(O)c2)CC1 | 483 | 400 | – | – | – | IC50 [11]: 810 nM
30 | CC(C)=CCN1CC[C@@]2(C)c3cc(O)ccc3C[C@@H]1[C@@H]2C | 549 | <370 | – | <72 | 170 | –
31 | O=C1CCc2c(Cl)cccc2N1CCCN1CCN(c2cccc([N+](=O)[O-])c2)CC1 | – | – | 390 | 110 | 152 | –
32 | CSc1cccc2c1CCC(=O)N2CCCN1CCN(c2cccc(Cl)c2)CC1 | 363 | 439 | – | – | – | –
33 | COc1cccc(N2CCN(CC(=O)NC3c4c(O)c(C)cc(C)c4CC3(C)C)CC2)c1 (configuration not stated) | 625 | <373 | > 15000 | <54 | 210 | Time [5]: 123 s; Time [6]: 120 s; Time [9]: 119 s
34 | COc1cccc2c1CCC(=O)N2CCCN1CCN(c2ccccc2Cl)CC1 | 465 | 675 | 260 | – | – | –
35 | COc1cccc2c1CCC(=O)N2CCCCN1CCN(c2cccc(Cl)c2)CC1 | 478 | 549 | – | – | – | –
36 | CCCOc1cccc(N2CCN(CCCN3C(=O)CCc4c(Cl)cccc43)CC2)c1 | 465 | 393 | 370 | – | – | –
37 | Nc1cccc(N2CCN(CCCN3C(=O)CCc4c(Cl)cccc43)CC2)c1 | 504 | 646 | 710 | – | – | –
38 | O=C1CCc2c(O)cccc2N1CCCN1CCN(c2cccc(Cl)c2)CC1 | 585 | 516 | – | – | – | –
39 | COc1cccc2c1CCC(=O)N2CCN1CCN(c2cccc(Cl)c2)CC1 | 498 | 676 | – | – | – | –
40 | COc1cccc2c1CCC(=O)N2CCCN1CCN(c2cccc(C#N)c2)CC1 | 553 | 465 | – | – | – | –
41 | COc1cccc2c1CCC(=O)N2CCCN1CCN(c2cc(Cl)cc(Cl)c2)CC1 | 363 | 310 | – | 168 | 133 | –
42 | CN1C(=O)CN=C(c2ccccc2)c2cc(Cl)ccc21 [DIAZEPAM] | 245 | <709 | – | – | – | –
43 | CN(C)CCCN1c2ccccc2CCc2ccccc21 [IMIPRAMINE] | – | – | – | 290 | 177 | Time [13]: <109 s; Time [14]: 160 s; Time [15]: 178 s; Time [16]: 122 s; Time [17]: 158 s; Time [18]: 198 s
44 | NC(=O)[C@@H]1CCCN1C(=O)[C@H](Cc1c[nH]cn1)NC(=O)[C@@H]1CCC(=O)N1 [PROTIRELIN] | 663 | <377 | – | <44 | 173 | –
45 | C[C@@H]1CN(CCCn2c3ccccc3c3ccccc32)C[C@H](C)N1 [RIMCAZOLE] | 482 | 490 | – | 115 | 131 | –
